According to ChEMBL document CHEMBL4152188, “Design, synthesis and biological evaluation of C(4) substituted monobactams as antibacterial agents against multidrug-resistant Gram-negative bacteria” (Eur J Med Chem, 2018):
In brackets after ≈: the same amount, converted by molar mass.

What was measured:
Type in all cases: functional
[1] = system: Escherichia coli; experiment: Antibacterial activity against extended-spectrum beta-lactamase producing Escherichia coli isolate 212648 after 18 hrs by CLSI broth microdilution method; conditions: isolate 212648, 18 h
[2] = system: Escherichia coli; experiment: Selectivity index, ratio of MIC for against extended-spectrum beta-lactamase producing Escherichia coli isolate 208687 to MIC for extended-spectrum beta-lactamase producing Escherichia coli isolate 208687 in presence of BPL
[3] = system: Escherichia coli; experiment: Antibacterial activity against Escherichia coli isolate 210737 after 18 hrs by CLSI broth microdilution method; conditions: isolate 210737, 18 h
[4] = system: Escherichia coli; experiment: Antibacterial activity against extended-spectrum beta-lactamase producing Escherichia coli isolate 208687 after 18 hrs by CLSI broth microdilution method; conditions: isolate 208687, 18 h
[5] = system: Escherichia coli; experiment: Antibacterial activity against extended-spectrum beta-lactamase producing Escherichia coli isolate 208687 after 18 hrs in presence of BPL by CLSI broth microdilution method; conditions: isolate 208687, 18 h
Outline: (§1)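 CLSI broth microdilution against clinical isolates (ESBL E. coli, KPC-2 MDR K. pneumoniae, IMP-4 MDR P. aeruginosa; five per species). Iron limitation: Mueller-Hinton broth supplemented with 16 mg/liter 2,2'-bipyridyl to complex iron and induce iron uptake systems. Read-out: MIC.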

[6] = system: Escherichia coli; experiment: Antibacterial activity against Escherichia coli isolate 210737 after 18 hrs in presence of BPL by CLSI broth microdilution method; conditions: isolate 210737, 18 h; outline: as §1
[7] = system: Escherichia coli; experiment: Selectivity index, ratio of MIC for against Escherichia coli isolate 210737 to MIC for Escherichia coli isolate 210737 in presence of BPL
[8] = system: Escherichia coli; experiment: Antibacterial activity against extended-spectrum beta-lactamase producing Escherichia coli isolate 212648 after 18 hrs in presence of BPL by CLSI broth microdilution method; conditions: isolate 212648, 18 h; outline: as §1
[9] = system: Escherichia coli; experiment: Selectivity index, ratio of MIC for against extended-spectrum beta-lactamase producing Escherichia coli isolate 212648 to MIC for extended-spectrum beta-lactamase producing Escherichia coli isolate 212648 in presence of BPL
[10] = system: Escherichia coli; experiment: Antibacterial activity against extended-spectrum beta-lactamase producing Escherichia coli isolate 209285 after 18 hrs by CLSI broth microdilution method; conditions: isolate 209285, 18 h
[11] = system: Escherichia coli; experiment: Antibacterial activity against extended-spectrum beta-lactamase producing Escherichia coli isolate 209285 after 18 hrs in presence of BPL by CLSI broth microdilution method; conditions: isolate 209285, 18 h; outline: as §1
[12] = system: Escherichia coli; experiment: Selectivity index, ratio of MIC for against extended-spectrum beta-lactamase producing Escherichia coli isolate 209285 to MIC for extended-spectrum beta-lactamase producing Escherichia coli isolate 209285 in presence of BPL
[13] = system: Escherichia coli; experiment: Antibacterial activity against extended-spectrum beta-lactamase producing Escherichia coli isolate 106342 after 18 hrs by CLSI broth microdilution method; conditions: isolate 106342, 18 h
[14] = system: Escherichia coli; experiment: Antibacterial activity against extended-spectrum beta-lactamase producing Escherichia coli isolate 106342 after 18 hrs in presence of BPL by CLSI broth microdilution method; conditions: isolate 106342, 18 h; outline: as §1
[15] = system: Escherichia coli; experiment: Selectivity index, ratio of MIC for against extended-spectrum beta-lactamase producing Escherichia coli isolate 106342 to MIC for extended-spectrum beta-lactamase producing Escherichia coli isolate 106342 in presence of BPL
[16] = system: Klebsiella pneumoniae; experiment: Antibacterial activity against KPC-2 producing Klebsiella pneumoniae isolate 212423 after 18 hrs by CLSI broth microdilution method; conditions: isolate 212423, 18 h
[17] = system: Klebsiella pneumoniae; experiment: Antibacterial activity against KPC-2 producing Klebsiella pneumoniae isolate 212423 after 18 hrs in presence of BPL by CLSI broth microdilution method; conditions: isolate 212423, 18 h; outline: as §1
[18] = system: Klebsiella pneumoniae; experiment: Selectivity index, ratio of MIC for against KPC-2 producing Klebsiella pneumoniae isolate 212423 to MIC for against KPC-2 producing Klebsiella pneumoniae isolate 212423 in presence of BPL
[19] = system: Klebsiella pneumoniae; experiment: Antibacterial activity against KPC-2 producing Klebsiella pneumoniae isolate 209632 after 18 hrs by CLSI broth microdilution method; conditions: isolate 209632, 18 h
[20] = system: Klebsiella pneumoniae; experiment: Antibacterial activity against KPC-2 producing Klebsiella pneumoniae isolate 209632 after 18 hrs in presence of BPL by CLSI broth microdilution method; conditions: isolate 209632, 18 h; outline: as §1
[21] = system: Klebsiella pneumoniae; experiment: Selectivity index, ratio of MIC for against KPC-2 producing Klebsiella pneumoniae isolate 209632 to MIC for against KPC-2 producing Klebsiella pneumoniae isolate 209632 in presence of BPL
[22] = system: Klebsiella pneumoniae; experiment: Antibacterial activity against KPC-2 producing Klebsiella pneumoniae isolate 209735 after 18 hrs by CLSI broth microdilution method; conditions: isolate 209735, 18 h
[23] = system: Klebsiella pneumoniae; experiment: Antibacterial activity against KPC-2 producing Klebsiella pneumoniae isolate 209735 after 18 hrs in presence of BPL by CLSI broth microdilution method; conditions: isolate 209735, 18 h; outline: as §1
[24] = system: Klebsiella pneumoniae; experiment: Selectivity index, ratio of MIC for against KPC-2 producing Klebsiella pneumoniae isolate 209735 to MIC for against KPC-2 producing Klebsiella pneumoniae isolate 209735 in presence of BPL
[25] = system: Klebsiella pneumoniae; experiment: Antibacterial activity against KPC-2 producing Klebsiella pneumoniae isolate 212232 after 18 hrs by CLSI broth microdilution method; conditions: isolate 212232, 18 h
[26] = system: Klebsiella pneumoniae; experiment: Antibacterial activity against KPC-2 producing Klebsiella pneumoniae isolate 212232 after 18 hrs in presence of BPL by CLSI broth microdilution method; conditions: isolate 212232, 18 h; outline: as §1
[27] = system: Klebsiella pneumoniae; experiment: Selectivity index, ratio of MIC for against KPC-2 producing Klebsiella pneumoniae isolate 212232 to MIC for against KPC-2 producing Klebsiella pneumoniae isolate 212232 in presence of BPL
[28] = system: Klebsiella pneumoniae; experiment: Antibacterial activity against KPC-2 producing Klebsiella pneumoniae isolate 212229 after 18 hrs by CLSI broth microdilution method; conditions: isolate 212229, 18 h
[29] = system: Klebsiella pneumoniae; experiment: Antibacterial activity against KPC-2 producing Klebsiella pneumoniae isolate 212229 after 18 hrs in presence of BPL by CLSI broth microdilution method; conditions: isolate 212229, 18 h; outline: as §1
[30] = system: Klebsiella pneumoniae; experiment: Selectivity index, ratio of MIC for against KPC-2 producing Klebsiella pneumoniae isolate 212229 to MIC for against KPC-2 producing Klebsiella pneumoniae isolate 212229 in presence of BPL
[31] = system: Pseudomonas aeruginosa; experiment: Antibacterial activity against IMP-4 producing Pseudomonas aeruginosa isolate 212886 after 18 hrs by CLSI broth microdilution method; conditions: isolate 212886, 18 h
[32] = system: Pseudomonas aeruginosa; experiment: Antibacterial activity against IMP-4 producing Pseudomonas aeruginosa isolate 212886 after 18 hrs in presence of BPL by CLSI broth microdilution method; conditions: isolate 212886, 18 h; outline: as §1
[33] = system: Pseudomonas aeruginosa; experiment: Selectivity index, ratio of MIC for against IMP-4 producing Pseudomonas aeruginosa isolate 212886 to MIC for against IMP-4 producing Pseudomonas aeruginosa isolate 212886 in presence of BPL
[34] = system: Pseudomonas aeruginosa; experiment: Antibacterial activity against IMP-4 producing Pseudomonas aeruginosa isolate 209471 after 18 hrs by CLSI broth microdilution method; conditions: isolate 209471, 18 h
[35] = system: Pseudomonas aeruginosa; experiment: Antibacterial activity against IMP-4 producing Pseudomonas aeruginosa isolate 209471 after 18 hrs in presence of BPL by CLSI broth microdilution method; conditions: isolate 209471, 18 h; outline: as §1
[36] = system: Pseudomonas aeruginosa; experiment: Selectivity index, ratio of MIC for against IMP-4 producing Pseudomonas aeruginosa isolate 209471 to MIC for against IMP-4 producing Pseudomonas aeruginosa isolate 209471 in presence of BPL
[37] = system: Pseudomonas aeruginosa; experiment: Antibacterial activity against IMP-4 producing Pseudomonas aeruginosa isolate 208247 after 18 hrs by CLSI broth microdilution method; conditions: isolate 208247, 18 h
[38] = system: Pseudomonas aeruginosa; experiment: Antibacterial activity against IMP-4 producing Pseudomonas aeruginosa isolate 208247 after 18 hrs in presence of BPL by CLSI broth microdilution method; conditions: isolate 208247, 18 h; outline: as §1
[39] = system: Pseudomonas aeruginosa; experiment: Selectivity index, ratio of MIC for against IMP-4 producing Pseudomonas aeruginosa isolate 208247 to MIC for against IMP-4 producing Pseudomonas aeruginosa isolate 208247 in presence of BPL
[40] = system: Pseudomonas aeruginosa; experiment: Antibacterial activity against IMP-4 producing Pseudomonas aeruginosa isolate 209321 after 18 hrs by CLSI broth microdilution method; conditions: isolate 209321, 18 h
[41] = system: Pseudomonas aeruginosa; experiment: Antibacterial activity against IMP-4 producing Pseudomonas aeruginosa isolate 209321 after 18 hrs in presence of BPL by CLSI broth microdilution method; conditions: isolate 209321, 18 h; outline: as §1
[42] = system: Pseudomonas aeruginosa; experiment: Selectivity index, ratio of MIC for against IMP-4 producing Pseudomonas aeruginosa isolate 209321 to MIC for against IMP-4 producing Pseudomonas aeruginosa isolate 209321 in presence of BPL
[43] = system: Pseudomonas aeruginosa; experiment: Antibacterial activity against IMP-4 producing Pseudomonas aeruginosa isolate 207272 after 18 hrs by CLSI broth microdilution method; conditions: isolate 207272, 18 h
[44] = system: Pseudomonas aeruginosa; experiment: Antibacterial activity against IMP-4 producing Pseudomonas aeruginosa isolate 207272 after 18 hrs in presence of BPL by CLSI broth microdilution method; conditions: isolate 207272, 18 h; outline: as §1
[45] = system: Pseudomonas aeruginosa; experiment: Selectivity index, ratio of MIC for against IMP-4 producing Pseudomonas aeruginosa isolate 207272 to MIC for against IMP-4 producing Pseudomonas aeruginosa isolate 207272 in presence of BPL

Structure (SMILES): COC[C@@H]1[C@H](NC(=O)/C(=N\OC(c2cc(=O)c(O)cn2O)C(C)C)c2csc(N)n2)C(=O)N1S(=O)(=O)O (stereo not given in full)
- MIC [1]: 1 µg/mL (≈ 1.78 µM)
- Selectivity Index [2]: 2
- MIC [3]: 0.5 µg/mL (≈ 0.892 µM)
- MIC [4]: 0.5 µg/mL (≈ 0.892 µM)
- MIC [5]: 0.25 µg/mL
- MIC [6]: 0.5 µg/mL
- Selectivity Index [7]: 1
- MIC [8]: 0.25 µg/mL
- Selectivity Index [9]: 4
- MIC [10]: 0.5 µg/mL (≈ 0.892 µM)
- MIC [11]: 0.125 µg/mL
- Selectivity Index [12]: 4
- MIC [13]: 0.5 µg/mL (≈ 0.892 µM)
- MIC [14]: 0.25 µg/mL
- Selectivity Index [15]: 2
- MIC [16]: 0.5 µg/mL (≈ 0.892 µM)
- MIC [17]: 0.25 µg/mL
- Selectivity Index [18]: 2
- MIC [19]: 4 µg/mL (≈ 7.14 µM)
- MIC [20]: 1 µg/mL
- Selectivity Index [21]: 4
- MIC [22]: 16 µg/mL (≈ 28.5 µM)
- MIC [23]: 4 µg/mL
- Selectivity Index [24]: 4
- MIC [25]: 4 µg/mL (≈ 7.14 µM)
- MIC [26]: 0.5 µg/mL
- Selectivity Index [27]: 8
- MIC [28]: 0.5 µg/mL (≈ 0.892 µM)
- MIC [29]: 0.125 µg/mL
- Selectivity Index [30]: 4
- MIC [31]: 16 µg/mL (≈ 28.5 µM)
- MIC [32]: 16 µg/mL
- Selectivity Index [33]: 1
- MIC [34]: 16 µg/mL (≈ 28.5 µM)
- MIC [35]: 8 µg/mL
- Selectivity Index [36]: 2
- MIC [37]: 8 µg/mL (≈ 14.3 µM)
- MIC [38]: 8 µg/mL
- Selectivity Index [39]: 1
- MIC [40]: 16 µg/mL (≈ 28.5 µM)
- MIC [41]: 16 µg/mL
- Selectivity Index [42]: 1
- MIC [43]: 8 µg/mL (≈ 14.3 µM)
- MIC [44]: 8 µg/mL
- Selectivity Index [45]: 1
